Assay results: ChEMBL document CHEMBL1125823, “2-Phenylindole-linked [2-(aminoalkyl)pyridine]dichloroplatinum(II): complexes with a selective action on estrogen receptor positive mammary tumors” (1991)

Experiments:
[1] = target: T1, Estrogen receptor (Mus musculus) (UniProt O08537+P19785); experiment: Percent inhibition of estrone stimulated uterotrophic effect in mice at 150 ug; assay type: functional
Method in brief: (§1)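 Immature mice given test compound per animal sc on three consecutive days together with 0.4 μg estrone/animal/day. Killed 24 h after last injection; uteri fixed in Bouin, dried 100 °C 24 h and weighed. Inhibition = 100 − [(W_S,T − W_V)/(W_S − W_V) × 100] using relative uterus weights; 6-10 animals; Wilcoxon-Mann-Whitney U test.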

[2] = target: T1, Estrogen receptor (Mus musculus); experiment: Anti-uterotrophic effect in mice as relative uterine weight(mg) at 150 ug; assay type: functional
Method in brief: (§2)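 Immature mice received the compound sc per animal on three consecutive days, alone or with 0.4 µg estrone per animal per day. Uteri were taken 24 h after the last injection, Bouin-fixed, dried at 100 °C for 24 h and weighed. Relative uterus weight = dry weight (mg)/body weight (g) × 100; mean of 6-10 animals ± SD; Mann-Whitney U test.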

MCF7 [3] = experiment: Effect on Estrogen receptor positive MCF-7 human breast cancer cell proliferation at 1x10E-6M; assay type: functional
Method in brief: (§3)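 MCF-7 cells were kept in MEM with 5% charcoal-treated newborn calf serum and phenol red for 2 weeks, then about 2×10^4 cells were plated per well. Compounds in 0.1% DMF were added 2 days later and renewed on day 4; DMF alone served as control. Coulter cell counts were taken on day 5; mean of six dishes ± SD; % T/C.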

MCF7 [4] = experiment: Effect on [3H]thymidine incorporation into estrogen receptor positive MCF-7 human breast cancer cells at 1x10E-6M; assay type: functional
Method in brief: (§4)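 MCF-7 cells were grown in MEM with charcoal-treated 5% newborn calf serum and phenol red, then treated with compounds in 0.1% DMF (renewed on day 4) alongside DMF controls. They were labeled 3 days later with 1 µCi [³H]thymidine per well for 2 h, and incorporated radioactivity per dish was measured; mean of six dishes ± SD; % T/C.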

MCF7 [5] = experiment: Effect on [3H]thymidine incorporation into estrogen receptor positive MCF-7 human breast cancer cells at 1x10E-6M (control = 42.6+/-2.8); assay type: functional; method in brief: as §4
MCF7 [6] = experiment: Effect on [3H]-thymidine incorporation into estrogen receptor positive MCF-7 human breast cancer cells at 5x10E-7M (control = 42.6+/-2.8); assay type: functional; method in brief: as §4
MCF7 [7] = experiment: Effect on Estrogen receptor positive MCF-7 human breast cancer cell proliferation at 5x10E-6M; assay type: functional; method in brief: as §3
[8] = target: T1, Estrogen receptor (Mus musculus); experiment: Anti-uterotrophic effect in mice as relative uterine weight(mg) at 15 ug; assay type: functional; method in brief: as §2
MCF7 [9] = experiment: Effect on [3H]thymidine incorporation into estrogen receptor positive MCF-7 human breast cancer cells at 5x10E-7M
MCF7 [10] = experiment: Effect on Estrogen receptor positive MCF-7 human breast cancer cell proliferation at 1x10E-6M (control = 63.8+/-9.0); assay type: functional; method in brief: as §3
MCF7 [11] = experiment: Effect on [3H]thymidine incorporation into estrogen receptor positive MCF-7 human breast cancer cells at 5x10E-6M; assay type: functional
Method in brief: (§5)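 MCF-7 cells in improved MEM with glutamine, gentamycin and 5% newborn calf serum, switched to charcoal-treated serum two weeks ahead; phenol red present; 37 °C, 5% CO2. About 2×10^4 cells plated per well; compound in 0.1% DMF added 2 days later, renewed on day 4; labelled 3 days later with 1 μCi [3H]thymidine per well for 2 h; cpm/dish, mean of six dishes ± SD.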

[12] = target: T1, Estrogen receptor (Mus musculus); experiment: Uterotrophic effect in mice as relative uterine weight(mg) at 150 ug (control = 12.3+/-3.7); assay type: functional, tissue-based
Method in brief: (§6)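 Immature mice dosed sc per animal on three consecutive days; vehicle controls. Killed and weighed 24 h after last injection; uteri fixed in Bouin solution 2 h, washed with alcoholic LiCl, dried at 100 °C for 24 h. Relative uterus weight = uterine dry weight (mg)/body weight (g) × 100; mean of 6-10 animals ± SD.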

MCF7 [13] = experiment: Effect on Estrogen receptor positive MCF-7 human breast cancer cell proliferation at 5x10E-7M; assay type: functional; method in brief: as §3
MCF7 [14] = experiment: Effect on Estrogen receptor positive MCF-7 human breast cancer cell proliferation at 5x10E-7M (control = 63.8+/-9.0); assay type: functional; method in brief: as §3
MCF7 [15] = experiment: Effect on [3H]thymidine incorporation into estrogen receptor positive MCF-7 human breast cancer cells at 5x10E-6M (control = 42.6+/-2.8); assay type: functional; method in brief: as §5
MCF7 [16] = experiment: Effect on Estrogen receptor positive MCF-7 human breast cancer cell proliferation at 5x10E-6M (control = 63.8+/-9.0); assay type: functional; method in brief: as §3
[17] = target: T1, Estrogen receptor (Mus musculus); experiment: Percent inhibition of estrone stimulated uterotrophic effect in mice at 15 ug; assay type: functional; method in brief: as §1
[18] = target: T1, Estrogen receptor (Mus musculus); experiment: Uterotrophic effect in mice as relative uterine weight(mg) at 15 ug (control = 12.3+/-3.7); assay type: functional, tissue-based; method in brief: as §6
[19] = target: T1, Estrogen receptor (Mus musculus); experiment: Uterotrophic effect in mice as relative uterine weight(mg) at 150 ug (control = 14.5+/-2.1); assay type: functional, tissue-based; method in brief: as §6
MCF7 [20] = experiment: Effect on Estrogen receptor positive MCF-7 human breast cancer cell proliferation at 5x10E-7M (control = 62.7+/-8.8); assay type: functional; method in brief: as §3
MCF7 [21] = experiment: Effect on [3H]thymidine incorporation into estrogen receptor positive MCF-7 human breast cancer cells at 5x10E-6M (control = 48.6+/-3.6); assay type: functional; method in brief: as §5
MCF7 [22] = experiment: Effect on Estrogen receptor positive MCF-7 human breast cancer cell proliferation at 5x10E-6M (control = 62.7+/-8.8); assay type: functional; method in brief: as §3
[23] = target: T1, Estrogen receptor (Mus musculus); experiment: Uterotrophic effect in mice as relative uterine weight(mg) at 15 ug (control = 14.5+/-2.1); assay type: functional, tissue-based; method in brief: as §6
Mus musculus [24] = species on record: Mus musculus; experiment: Relative tumor weight in treated compared to control mice bearing hormone-dependent transplanted MXT mammary tumors at 12.2 mg
MCF7 [25] = experiment: Effect on Estrogen receptor positive MCF-7 human breast cancer cell proliferation at 1x10E-6M (control = 62.7+/-8.8); assay type: functional; method in brief: as §3
MCF7 [26] = experiment: Effect on [3H]thymidine incorporation into estrogen receptor positive MCF-7 human breast cancer cells at 5x10E-7M (control=48.6+/-3.6); assay type: functional; method in brief: as §5
[27] = target: T1, Estrogen receptor (Mus musculus); experiment: Anti-uterotrophic effect in hormone-dependent transplant MXT bearing mice as relative uterine weight in treated and control mice at 12.2 mg (control=100+/-24); assay type: functional
Mus musculus [28] = species on record: Mus musculus; experiment: Anti-tumor activity in hormone-dependent transplant MXT mammary tumor bearing mice at 12.2 mg (control=197+/-130); assay type: functional
MCF7 [29] = experiment: Effect on [3H]thymidine incorporation into estrogen receptor positive MCF-7 human breast cancer cells at 1x10E-6M (control = 48.6+/-3.6); assay type: functional; method in brief: as §4

T1 sequence (O08537 whole entry, looked up): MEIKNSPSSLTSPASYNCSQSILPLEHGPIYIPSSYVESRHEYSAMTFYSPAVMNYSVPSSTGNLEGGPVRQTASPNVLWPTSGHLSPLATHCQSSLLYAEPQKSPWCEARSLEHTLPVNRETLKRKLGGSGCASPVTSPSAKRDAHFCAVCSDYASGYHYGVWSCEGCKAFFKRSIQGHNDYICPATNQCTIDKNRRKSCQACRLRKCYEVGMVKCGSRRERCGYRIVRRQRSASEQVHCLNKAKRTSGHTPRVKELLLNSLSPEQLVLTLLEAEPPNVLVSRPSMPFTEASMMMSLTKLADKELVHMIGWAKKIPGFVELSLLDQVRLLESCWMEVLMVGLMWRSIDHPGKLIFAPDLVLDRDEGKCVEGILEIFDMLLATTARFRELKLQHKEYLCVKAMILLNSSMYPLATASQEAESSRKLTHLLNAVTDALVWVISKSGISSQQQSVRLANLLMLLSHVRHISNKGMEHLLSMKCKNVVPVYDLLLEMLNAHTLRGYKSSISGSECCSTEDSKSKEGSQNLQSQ
T1 sequence (P19785 whole entry, looked up): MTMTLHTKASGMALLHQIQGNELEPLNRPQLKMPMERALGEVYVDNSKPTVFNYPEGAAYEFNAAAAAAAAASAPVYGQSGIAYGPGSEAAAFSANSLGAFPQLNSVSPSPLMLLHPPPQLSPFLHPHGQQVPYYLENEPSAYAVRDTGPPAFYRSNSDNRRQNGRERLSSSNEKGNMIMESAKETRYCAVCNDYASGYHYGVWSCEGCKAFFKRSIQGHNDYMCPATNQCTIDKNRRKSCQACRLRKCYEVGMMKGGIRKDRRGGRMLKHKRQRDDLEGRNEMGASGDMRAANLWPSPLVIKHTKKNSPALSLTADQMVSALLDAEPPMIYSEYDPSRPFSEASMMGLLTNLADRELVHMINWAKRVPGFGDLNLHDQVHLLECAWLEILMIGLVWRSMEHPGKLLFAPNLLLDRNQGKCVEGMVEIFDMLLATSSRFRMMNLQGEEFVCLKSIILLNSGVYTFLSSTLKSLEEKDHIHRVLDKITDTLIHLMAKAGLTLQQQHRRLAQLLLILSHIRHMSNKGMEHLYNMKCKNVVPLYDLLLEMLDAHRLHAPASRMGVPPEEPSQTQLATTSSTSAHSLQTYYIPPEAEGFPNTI

inhibition [1] | Relative uterus weight [2] | Relative uterus weight [8] | inhibition [17] | Compound | T/C (MCF7 [3]) | T/C (MCF7 [4]) | T/C (MCF7 [7]) | T/C (MCF7 [9]) | T/C (MCF7 [11]) | T/C (MCF7 [13]) | further results
48% | 29.4 mg | 41.9 mg | 11% | Cc1c(-c2ccc(O)cc2)n(CCCCCCCNCc2ccccn2)c2ccc(O)cc12 | 41% | 27% | 23% | 34% | 5% | 58% | Activity (MCF7 [5]): 11300; [3H] thymidinecpm/dish (MCF7 [6]): 14500; Cell no/dish (MCF7 [10]): 264000; Relative uterus weight [12]: 19 mg; Cell no/dish (MCF7 [14]): 369000; Activity (MCF7 [15]): 2200; Cell no/dish (MCF7 [16]): 146000; Relative uterus weight [18]: 15.2 mg
5% | 46.1 mg | 40.6 mg | 18% | Oc1ccc(-c2cc3cc(O)ccc3n2CCCCCCNCc2ccccn2)cc1 | 53% | 41% | 31% | 47% | 20% | 54% | Relative uterus weight [19]: 22.1 mg; Cell no/dish (MCF7 [20]): 335000; Activity (MCF7 [21]): 9600; Cell no/dish (MCF7 [22]): 195000; Relative uterus weight [23]: 13.6 mg; T/C (Mus musculus [24]): 80%; Cell no/dish (MCF7 [25]): 334000; [3H] thymidinecpm/dish (MCF7 [26]): 22800; T/C [27]: 78%; Tumor weight (Mus musculus [28]): 158 mg; Activity (MCF7 [29]): 20000
